Test results published in ChEMBL document CHEMBL2151035, “Diarylcyclopentendione metabolite obtained from a Preussia typharum isolate procured using an unconventional cultivation approach” (J Nat Prod, 2012).
Active and inactive are the calls of the source. The rule behind the calls is not given here.

What was measured:
[1] = tested on: Radical scavenging activity; assay: Antioxidant activity assessed as DPPH free radical scavenging activity up to 30 uM after 30 mins; assay type: functional
Procedure, shortened: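 Samples from 10 mM DMSO stocks were diluted in 2-propanol and mixed with DPPH in 2-propanol (40 uM solution as added). Controls were ascorbic acid (positive) and 2-propanol vehicle (negative). Plates were shaken and left for 30 min, then absorbance was read at 520 nm. Percent inhibition was calculated against control wells, in triplicate. IC50 is the concentration scavenging 50% of DPPH radicals.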

Staphylococcus aureus = assay: Antibacterial activity against methicillin-resistant Staphylococcus aureus up to 30 uM after 24 hrs; assay type: functional, organism-based
Klebsiella pneumoniae = assay: Antibacterial activity against Klebsiella pneumoniae up to 30 uM after 24 hrs; assay type: functional, organism-based
Aspergillus fumigatus = assay: Antifungal activity against Aspergillus fumigatus up to 30 uM after 48 hrs; assay type: functional, organism-based
[2] = tested on: Radical scavenging activity; assay: Antioxidant activity assessed as DPPH free radical scavenging activity after 30 mins; assay type: functional
Procedure, shortened: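 Test samples taken up as 10 mM DMSO stocks, dissolved in 2-propanol. 50 μL of sample, or 2-propanol vehicle as negative control, mixed with 150 μL DPPH in 2-propanol (40 uM). Shaken, stood 30 min, absorbance read at 520 nm. Percent inhibition computed against control wells. Triplicates. IC50 taken as the concentration scavenging 50% of DPPH radicals. Ascorbic acid as positive control.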

SMILES	Activity [1]	Activity (Staphylococcus aureus)	Activity (Klebsiella pneumoniae)	Activity (Aspergillus fumigatus)	IC50 [2] [µM]
COc1cc(C)c(Oc2cc(C)cc(O)c2)c(O)c1	inactive	inactive	inactive	inactive	–
COc1cc(C)c(Oc2cc(C)cc(O)c2O)c(O)c1	–	inactive	inactive	inactive	11.6
O=C1O[C@H]([C@@H](O)CO)C(O)=C1O [ASCORBIC ACID]	–	–	–	–	5.6
COc1cc(C)c(Oc2cc(C)cc(OC)c2O)c(O)c1	–	inactive	inactive	inactive	7.9
COc1cc(C2=CC(=O)[C@@](C)(c3ccc(O)c(OC)c3)C2=O)ccc1O	inactive	inactive	inactive	inactive	–
